Source: PubChem BioAssay (several laboratories)
The sample as a whole holds a higher share of hits than the screen did.
Jurkat NFkB inh – inhibitors of the PMA/ionomycin-induced NF-kB reporter in Jurkat cells | PMA/ionomycin-induced NF-kB luciferase reporter, luminescence | 330,000 tested, 0.53% active | inhibition, % at 4 µM; in the data active = inhibition above about 50%
UPR CHOP act – apoptotic UPR (CHOP) activation; CHO-CHOP luciferase reporter, luminescence; percent of tunicamycin response over DMSO baseline; activation, % at 10 µM; 330,000 tested, 0.34% active;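 active = at 10 µM dose, activation of 40% or more, normalized to positive control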;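 also: 100% = tunicamycin at 10 µg/mL and 0% = DMSO alone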
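Test system: CHO CHOP reporter cells. Input: 500 CHO-CHOP cells per well. Medium: F12 with 10% FBS. Technique: luciferase luminescence. Measure: percent activation relative to tunicamycin control. Dosing: 10 µM compound, 0.5% DMSO. Timing: 16-18 h cell attachment, then 6 h compound exposure, 37 °C.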
CHOP inh – CHOP inhibition in unfolded protein response; CHO-K1 CHOP-promoter luciferase, tunicamycin-induced, 15-18 h; inhibition, % at 10 µM; 220,000 tested, 3.8% active; AID 2732;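 active = compounds that reduced the stress-induced luciferase reporter signal by more than about 70% of percent inhibition, limit read from the data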;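 also: 0% = tunicamycin plus vehicle and 100% = wells without tunicamycin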
UPR XBP1 act – activators of adaptive arm of unfolded protein response (XBP1); activation, % at 20 µM; CHO-XBP1 luciferase reporter, IRE1-XBP1 UPR activation, luminescence; percent of tunicamycin response, DMSO as zero; 330,000 tested, 0.33% active; AID 463104;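 active = versus positive control, 20 µM dose yields 30% or more activation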;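 also: 100% = tunicamycin at 10 µg/mL and 0% = DMSO only wells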
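Assay system: IRE1-XBP1 luciferase reporter CHO line. Input: 1000 cells/well. Buffer or medium: F12 with 10% serum. Doses: 20 µM, 1% DMSO. Times: overnight seeding at 37 °C, 6 h compound treatment at 37 °C. Technique: Steady-Glo luciferase glow luminescence, 10 min after reagent addition.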
697 NFkB inh – inhibitors of the PMA/ionomycin-induced NF-kB reporter in 697 B cells; 697 B-cell NF-kB luciferase reporter, 16 h; inhibition, % at 4 µM; 330,000 tested, 0.33% active; AID 435022; in the data active = inhibition above about 35%
697 NFkB conf – inhibitors of the PMA/ionomycin-induced NF-kB reporter in 697 B cells, retest. shares compounds with 697 NFkB inh. 697 B-cell NF-kB luciferase, 16 h. inhibition, % at 4 µM. 2,000 tested, 35% active; in the data active = inhibition mostly above about 28%, no sharp cut-off; inactive = mostly below about 22%
* hit, by the source's call.

How did COC(=O)c1cccc(C(=O)N2CCCC(C(=O)c3cc(F)ccc3F)C2)c1 (centres undefined) do in these assays?
Jurkat NFkB inh: -2; UPR CHOP act: -1; CHOP inh: 9; UPR XBP1 act: -2; 697 NFkB inh: 39*; 697 NFkB conf: -3

How did Cc1ccc(C(=O)NCCNc2ncc(C(F)(F)F)cc2Cl)cc1[N+](=O)[O-] do in these assays?
Jurkat NFkB inh: 13; UPR CHOP act: 0; UPR XBP1 act: -1; 697 NFkB inh: 14

What do the screens show for `Cc1ccc(OC(C)C(=O)Nc2ccccc2C(=O)N2CCN(C)CC2)cc1` (centres undefined)?
Jurkat NFkB inh: -8; UPR CHOP act: 4; UPR XBP1 act: -4; 697 NFkB inh: -2

What do the screens show for `CCN1C(=O)c2cccc3c(S(=O)(=O)Nc4ccccn4)ccc1c23`?
Jurkat NFkB inh: 3; UPR CHOP act: 0; CHOP inh: 10; UPR XBP1 act: 1; 697 NFkB inh: 58*; 697 NFkB conf: 54*

Results for CCc1ccc(S(=O)(=O)Nc2cccc(-c3ccc4nnc(C)n4n3)c2)s1 ?
Jurkat NFkB inh: 18; UPR CHOP act: 0; UPR XBP1 act: 3; 697 NFkB inh: 38*; 697 NFkB conf: 10

How did Cc1cc(OCC(=O)NC2CC2)c2c(C)c(C)c(=O)oc2c1 do in these assays?
Jurkat NFkB inh: 7; UPR CHOP act: 1; UPR XBP1 act: 5; 697 NFkB inh: 36*; 697 NFkB conf: 29*

What do the screens show for `O=C(N/N=C1\CCS(=O)(=O)c2ccc(F)cc21)c1ccc(O)cc1`?
Jurkat NFkB inh: -8; UPR CHOP act: 0; CHOP inh: -2; UPR XBP1 act: -1; 697 NFkB inh: 14

What do the screens show for `O=[N+]([O-])c1ccc(C[n+]2cccc3c4ccccc4ccc32)cc1`?
Jurkat NFkB inh: 11; UPR CHOP act: -1; CHOP inh: 3; UPR XBP1 act: 6; 697 NFkB inh: 2

What do the screens show for `Cc1csc(NC(=O)c2cc3ccccc3o2)n1`?
Jurkat NFkB inh: -135; UPR CHOP act: -2; UPR XBP1 act: -4; 697 NFkB inh: 36*; 697 NFkB conf: 14

How did O=C(Nc1cccc2ccccc12)c1ccc(OC(=S)N2CCOCC2)cc1 do in these assays?
Jurkat NFkB inh: -130; UPR CHOP act: 8; CHOP inh: 14; UPR XBP1 act: 2; 697 NFkB inh: -366; 697 NFkB conf: -419

What do the screens show for `CCN(CC(=O)NCc1cccs1)C(=O)/C=C/c1ccc(OC)c(OC)c1`?
Jurkat NFkB inh: 6; UPR CHOP act: -1; UPR XBP1 act: 0; 697 NFkB inh: 13

What do the screens show for `Cc1nnc(N=c2ssnc2Cl)o1`?
Jurkat NFkB inh: -1; UPR CHOP act: 34; UPR XBP1 act: -2; 697 NFkB inh: -6

Results for COc1cc(/C=C2\SC(=O)N(CCNC(=O)c3c(C)noc3C)C2=O)cc(OC)c1OC ?
Jurkat NFkB inh: 6; UPR CHOP act: 0; UPR XBP1 act: -2; 697 NFkB inh: 9

What do the screens show for `CCCc1cc(C(=O)NC2CCCCC2)no1`?
Jurkat NFkB inh: -49; UPR CHOP act: 1; CHOP inh: 0; UPR XBP1 act: 2; 697 NFkB inh: -79

How did Cc1ccc(NC(=O)n2ncc3c(C)cccc32)cc1F do in these assays?
Jurkat NFkB inh: -113; UPR CHOP act: 3; UPR XBP1 act: 2; 697 NFkB inh: -156

What do the screens show for `Cc1cc(NS(=O)(=O)c2ccc(NC(=O)/C=C/c3cccc(Cl)c3)cc2)no1`?
Jurkat NFkB inh: 9; UPR CHOP act: 3; UPR XBP1 act: -3; 697 NFkB inh: -38

Results for CC(C)c1ccc(NC(=O)[C@H](Cc2c[nH]c3ccccc23)NC(=O)[C@@H]2Cc3ccccc3CN2)cc1 ?
Jurkat NFkB inh: -35; UPR CHOP act: 2; UPR XBP1 act: -3; 697 NFkB inh: inactive; 697 NFkB conf: -92

How did CCOc1ccc(CCNC(=O)COC(=O)/C=C/c2ccccc2OC)cc1OCC do in these assays?
Jurkat NFkB inh: 23; UPR CHOP act: 1; UPR XBP1 act: 2; 697 NFkB inh: 18

Results for CCn1cc(C(=O)O)c(=O)c2cnc(N3CCN(C(=S)NC(=O)c4ccc(Br)cc4)CC3)nc21 ?
Jurkat NFkB inh: 9; UPR CHOP act: 0; CHOP inh: 17; UPR XBP1 act: -2; 697 NFkB inh: 84*; 697 NFkB conf: 26*

Results for CC1CCCN(C(=O)COC(=O)c2cc(-c3cccs3)nn2-c2ccccc2)C1 (centres undefined) ?
Jurkat NFkB inh: 6; UPR CHOP act: 0; UPR XBP1 act: 2; 697 NFkB inh: -4

How did O=C(N[C@H]1C/C=C\C[C@H](CC(=O)N(CCO)Cc2ccccc2)C(=O)NC[C@H](c2ccccc2)OC1=O)OCC1c2ccccc2-c2ccccc21 do in these assays?
Jurkat NFkB inh: 16; UPR CHOP act: -1; UPR XBP1 act: -2; 697 NFkB inh: 17

What do the screens show for `CCOC(=O)c1sc(NC(=O)c2cc(-c3ccccc3C)nc3ccccc23)c(C#N)c1C`?
Jurkat NFkB inh: 6; UPR CHOP act: 5; CHOP inh: 72*; UPR XBP1 act: -4; 697 NFkB inh: 36*; 697 NFkB conf: 40*

What do the screens show for `CCN(CC(=O)Nc1c(F)cccc1F)C(=O)c1cc(S(=O)(=O)N2CCOCC2)ccc1N1CCCC1`?
Jurkat NFkB inh: 21; UPR CHOP act: 1; UPR XBP1 act: -2; 697 NFkB inh: 40*; 697 NFkB conf: 32*

How did Cc1ccnc(NC(=O)CNC(=O)c2cccs2)c1 do in these assays?
Jurkat NFkB inh: -6; UPR CHOP act: 0; UPR XBP1 act: -2; 697 NFkB inh: 13

How did CC(C)(C)C(=O)Cn1ncc(N2CCCC2)c(Br)c1=O do in these assays?
Jurkat NFkB inh: -50; UPR CHOP act: 4; CHOP inh: 12; UPR XBP1 act: -1; 697 NFkB inh: -31

How did Cc1ccc2c(c1)COc1c3ccc(C(=O)N[C@@H](C)CO)cc3nn1-2 do in these assays?
Jurkat NFkB inh: -120; UPR CHOP act: 1; CHOP inh: -38; UPR XBP1 act: 2; 697 NFkB inh: -290; 697 NFkB conf: -271

Results for CC(=O)Nc1ccc(NC(=O)CSc2nnc(-c3cccs3)n2N)cc1 ?
Jurkat NFkB inh: 19; UPR CHOP act: 1; UPR XBP1 act: -3; 697 NFkB inh: 40*; 697 NFkB conf: -1

Results for CCOc1ccc(C(F)(F)F)cc1NC(=O)c1ccc(OC)c([N+](=O)[O-])c1 ?
Jurkat NFkB inh: 0; UPR CHOP act: 1; CHOP inh: -6; UPR XBP1 act: -2; 697 NFkB inh: 40*; 697 NFkB conf: 26

What do the screens show for `CCCCc1cc(=O)oc2cc(C)cc(OC(C)C(=O)NCc3ccncc3)c12` (centres undefined)?
Jurkat NFkB inh: -10; UPR CHOP act: -2; UPR XBP1 act: -1; 697 NFkB inh: -4

Results for Cn1nc(C(=O)Nc2cccc(C(F)(F)F)c2)ccc1=O ?
Jurkat NFkB inh: 10; UPR CHOP act: 0; CHOP inh: -11; UPR XBP1 act: -2; 697 NFkB inh: 2
